Source: PubChem BioAssay (Johns Hopkins Ion Channel Center)
MrgX1 antag = blocks BAM8-22 activation of human MrgX1 receptor | Q96LB2 | MRGX1-HEK293 calcium flux, Fluo-4, BAM8-22 antagonism; stronger effect = lower value | B-score at 10 µM | actives 1.3% (n = 310,000) | AID 588676;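 active = calcium-response B-score plate-corrected more than 3 library SD below zero, starting fluorescence within 5 deviations, no agonist response on first addition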;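 note: peak minus trough fluorescence over baseline after final BAM8-22 challenge near maximal dose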
Target sequence (Q96LB2 whole entry, looked up): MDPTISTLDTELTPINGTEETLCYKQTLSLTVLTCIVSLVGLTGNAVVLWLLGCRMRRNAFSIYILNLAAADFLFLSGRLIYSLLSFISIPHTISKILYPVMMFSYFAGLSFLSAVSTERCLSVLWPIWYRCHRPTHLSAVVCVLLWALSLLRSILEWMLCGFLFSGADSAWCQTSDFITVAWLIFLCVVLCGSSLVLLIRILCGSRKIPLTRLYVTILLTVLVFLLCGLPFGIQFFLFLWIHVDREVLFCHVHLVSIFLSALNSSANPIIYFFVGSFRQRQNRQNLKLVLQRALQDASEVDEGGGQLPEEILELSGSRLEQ
MrgX1 PAM = allosterically activates human MrgX1 receptor signaling. Q96LB2. MrgX1-HEK293, Fluo-4 calcium flux, FDSS; stronger effect = higher value. B-score at 10 µM. actives 0.63% (n = 310,000);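 active = plate-corrected calcium response at least 3 library SD above typical, normal starting fluorescence, not activating the receptor alone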;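 note: compound read alongside a low EC10 to EC30 dose of BAM8-22 agonist; peak minus trough fluorescence over baseline measured at the second addition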
RGS4 block = human RGS4 inhibition. AID 463165. P49798. B-score at 10 µM. HEK293 M3R/RGS4 inducible, Fluo-4 calcium flux; stronger effect = higher value; triggered by carbachol at its EC20. actives 0.45% (n = 310,000);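 active = B-score, a plate-corrected calcium signal, over three deviations above library mean, with baseline fluorescence within five deviations of library mean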;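 note: RGS4 expression induced by doxycycline in cells with stable M3 receptor; B-score is computed from the integrated fluorescence ratio over baseline after carbachol; higher B-score means a larger calcium signal and so more RGS4 inhibition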
Target sequence (P49798 whole entry, looked up): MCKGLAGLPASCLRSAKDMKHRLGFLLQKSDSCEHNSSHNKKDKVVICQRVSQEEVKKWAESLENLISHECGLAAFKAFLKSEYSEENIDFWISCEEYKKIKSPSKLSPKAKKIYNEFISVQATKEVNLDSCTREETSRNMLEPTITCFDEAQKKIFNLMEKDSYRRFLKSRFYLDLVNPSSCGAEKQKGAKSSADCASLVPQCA
RGS4 pot = potentiators or activators of RGS4 | actives 0.92% (n = 310,000) | B-score at 10 µM | HEK293 M3R/inducible RGS4, carbachol calcium flux Fluo4; stronger effect = lower value;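 active = B-score of the integrated calcium signal more than 4 SD below the library mean, with starting fluorescence not abnormally high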;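 note: negative B-score means reduced calcium response which marks RGS4 activation or potentiation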
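Also added: carbachol at ECmax as muscarinic agonist stimulus; Assay system: HEK293 cells with stable M3R and inducible RGS4; Timing: overnight RGS4 induction, 30 min dye load 37 °C, 20 min compound RT; Measured by: Fluo4-AM (2 µM) calcium-flux fluorescence, kinetic read.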
MrgX1 agonist = human MrgX1 receptor agonism, primary screen; actives 0.44% (n = 310,000); MrgX1-HEK293 cells, Fluo-4 calcium fluorescence, agonist mode; stronger effect = higher value; B-score at 10 µM; Q96LB2;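 active = calcium response B-score plate-corrected fluorescence ratio at least 3 library SD, with starting fluorescence B-score inside 5 SD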
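Test system: HEK293 cells stably expressing human MrgX1 receptor; amount: 15,000 cells per well; doses: compound delivered in addition one of three; times: overnight plating before 1 h dye loading; detection: Fluo-4 NW calcium-flux fluorescence, kinetic read; read-out basis: B-scored fluorescence response ratio; controls: positive and negative controls per plate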
RGS4 act valid = RGS4 activation, validation assay; shares compounds with RGS4 pot; actives 89% (n = 1,100); HEK293 M3R/RGS4 inducible, carbachol calcium flux Fluo4; inhibition, % at 10 µM;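 active = inhibition above 3 SD of the buffer control wells, cut at about 41% in these data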;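 note: signal is the integrated peak-minus-minimum Fluo4 fluorescence over baseline ratio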
RGS4 act ctr = RGS4 activator counter-screen hit in non-induced cells. actives 82% (n = 1,100). inhibition, % at 10 µM. HEK293 M3R non-induced RGS4, Fluo4 calcium flux; after carbachol challenge at its EC90. shares compounds with RGS4 pot;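 active = inhibition exceeding 3 SD of buffer-only control wells, cut at about 26% in these data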;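 note: percent drop in integrated peak-minus-baseline over baseline Fluo4 ratio after carbachol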
* = called active by the depositor; i = inactive; · = no result shown. Only some compounds are listed: those with a hit (about 3.5% of all), similar ones and a draw of the others.

SMILES	MrgX1 antag	MrgX1 PAM	RGS4 block	RGS4 pot	MrgX1 agonist	others
N#CC1(c2ccccc2)CCN(C2CC(=O)N(c3ccc4c(c3)OCO4)C2=O)CC1 (centres undefined)	i	i	i	i	i
CC(Cc1ccccc1Sc1ccccc1O)N(C)C (centres undefined)	i	i	i	-8.6*	i	RGS4 act valid=93*;RGS4 act ctr=91*
O=C(c1cccc(Cl)c1)C1CCCN(Cc2cccc3cnccc23)C1 (centres undefined)	i	i	i	-7.6*	i	RGS4 act valid=52*;RGS4 act ctr=84*
O=[N+]([O-])c1ccc(N2CCCNCC2)c2ncccc12	i	i	i	-8.1*	i
CC(C)CCOP(N)(=O)Oc1ccccc1Cl (centres undefined)	i	i	i	i	i
O=[N+]([O-])NC1=NCCN1Cc1ccc(Cl)nc1	i	i	i	i	i
CCOCN(C(=O)CCl)c1c(C)cccc1CC	i	i	i	i	i
CC1CCCC(C)N1/N=C/c1c[nH]c2ccc(Br)cc12 (centres undefined)	i	12*	i	i	i
COc1ccc(C2=CC(c3ccc(OC)c(OC)c3)c3c(c4ccccc4oc3=O)O2)cc1OC (centres undefined)	i	i	i	i	i
CN(C)c1ccc(P(=S)(N(C)C)N(C)C)cc1	i	i	i	i	i
CCOP(=O)(OCC)c1cccc(OP(=O)(c2cccc([N+](=O)[O-])c2)c2cccc([N+](=O)[O-])c2)c1	i	i	i	i	i
COc1ccc(OC)c(C2=NOC(C(=O)N3CCC4(CC3)OCCO4)C2)c1 (centres undefined)	i	i	i	i	i
O=C1NC(=O)N(c2ccccc2F)C(=O)/C1=C/c1cn(CC(=O)N2CCOCC2)c2ccccc12	i	i	9.9*	i	i
O=C(c1ccc(C(F)(F)F)cc1)C1CCCN(C2CCSCC2)C1 (centres undefined)	i	i	i	-12*	i	RGS4 act valid=90*;RGS4 act ctr=48*
Fc1ccc(C(OCCN2CCCC2)c2ccc(F)cc2)cc1	i	i	i	-9.3*	i	RGS4 act valid=88*;RGS4 act ctr=37*
CN1C2CCC1CC(=NO)C2	-5.3*	i	i	i	i
OC(C#CCN1CCOCC1)(c1ccccc1)C1CCCC1 (centres undefined)	i	i	i	-8.9*	i	RGS4 act valid=56*;RGS4 act ctr=84*
CCOc1cc2c(cc1OCC)-n1cccc1C(c1cccc(OCC)c1O)NC2 (centres undefined)	i	i	i	i	i
CCOC(=O)C1(CCCc2ccccc2)CCN(C2CCCC2)CC1	i	i	i	-7*	i
O=C(Nc1ccccc1Cl)OC1CN2CCC1CC2 (centres undefined)	i	i	i	-8.5*	i	RGS4 act valid=88*;RGS4 act ctr=62*
Cc1cccc(-n2c(O)c(/C=C/C=Nc3ccccc3)c(=O)[nH]c2=O)c1	i	i	i	i	i
O=C(c1cccn2c(=O)c3cc(Br)ccc3nc12)N1CCC2(CC1)OCCO2	i	i	i	i	i
CN1CCN(CCC(C#N)(c2ccccc2)c2ccccc2)CC1	i	i	i	-7.7*	i	RGS4 act valid=94*;RGS4 act ctr=92*
C=CCC1(Nc2ccccc2)CC(C)N(C)CC1C (centres undefined)	i	i	i	-7.7*	i	RGS4 act valid=59*;RGS4 act ctr=84*
CN(C)C(=O)Oc1ccc2c(c1)O/C(=C\c1cccc([N+](=O)[O-])c1)C2=O	i	i	i	i	i
SMILES	MrgX1 antag	MrgX1 PAM	RGS4 block	RGS4 pot	MrgX1 agonist	others
O=C(Nc1ccccc1F)OC1CN2CCC1CC2 (centres undefined)	i	i	i	-10*	i	RGS4 act valid=51*;RGS4 act ctr=0
COc1ccc(CN2CCCC(C(=O)c3cccc(Cl)c3)C2)cc1 (centres undefined)	i	i	i	i	i
O[C@@H]1CCCC[C@H]1N1CCC(c2ccccc2)CC1	i	i	i	i	i
CC[N+]12CCC(CC1)C(C(O)(c1ccccc1)c1ccccc1)C2 (centres undefined)	i	i	i	-8*	i
Cn1c(=O)c2c(nc(N/N=C/c3c(O)n(-c4ccccc4)c(=S)[nH]c3=O)n2C)n(C)c1=O	i	i	i	i	i
N#Cc1c(/N=C/c2ccc(O)cc2O)sc2c1C1CCN2CC1	i	i	i	i	i
Cc1ccccc1C(O)(Cc1ccccc1)C1CN2CCC1CC2 (centres undefined)	i	i	i	-8.2*	i	RGS4 act valid=92*;RGS4 act ctr=88*
c1ccc2c(N3CCNCC3)nsc2c1	i	i	i	i	i
C[N+](C)(C)Cc1ccccc1	i	i	i	-8.6*	i
CC(C)N1C(=O)NC(=O)C2(Cc3cc([N+](=O)[O-])ccc3N(C)C2c2ccccc2)C1=O (centres undefined)	i	i	i	i	i
C=CCN1C(=O)NC(=O)/C(=C/c2ccoc2)C1=O	-6.5*	i	i	i	i
CC(N)C(=O)OC(C)(C)Cc1ccc(Cl)cc1 (centres undefined)	i	i	·	·	i
O=C1Nc2ccccc2/C1=C/c1cnc[nH]1	-6.7*	i	i	i	i
Cc1cnc(NC(=O)CN2CCCCC2)s1	i	i	i	i	i
CN(C)c1ccc(-[n+]2c(-c3ccccc3)cc(-c3ccccc3)cc2-c2ccccc2)cc1	·	·	i	-9*	·
O=C(c1ccc(Cl)cc1)C1CCCN(Cc2ccc3c(c2)OCCO3)C1 (centres undefined)	i	i	i	-8.7*	i	RGS4 act valid=91*;RGS4 act ctr=41*
CC(C)[N+]12CCC(CC1)C(C(O)(c1ccccc1)c1ccccc1)C2 (centres undefined)	i	i	i	-8.4*	i
O=C(N/N=C/C1C(=O)NC(=S)N(c2ccccc2)C1=O)c1cc(Br)c(O)c(Br)c1 (centres undefined)	i	i	i	i	i
O=c1cc(C(F)(F)F)c2cc3c4c(c2o1)CCCN4CCC3	i	i	i	-9.1*	i	RGS4 act valid=98*;RGS4 act ctr=94*
